Screens deposited in PubChem by several laboratories.
Rows were chosen to be rich in hits. Some 12% of all compounds tested hit in one or more screens of this group.
MT stabilizer = microtubule stabilizers in HeLa cells, primary screen, imaging, high-content imaging; HeLa tubulin immunostaining HCS, 24 h; share of cells brighter than vehicle mean+2SD; % tubulin-high responders, % at 10 µM; actives 0.83% (n = 200,000); AID 2205, 2009;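 active = plate Z-score above 3 for both tubulin-high and condensed-nucleus cell shares, with cell loss under 80%, at 10 µM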;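 note: anti alpha tubulin signal scored within the nucleus-defined area of each cell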
L major viab = Leishmania major promastigote growth inhibition, primary screen | Leishmania major promastigotes, resazurin fluorescence viability | inhibition, % at 10 µM | actives 9% (n = 200,000) | AID 1063, 2008; in the data active = inhibition above about 50%;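 note: promastigotes grown with compound for 44 hours at 28 °C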
CHOP inh = inhibitors of CHOP promoter induction, primary screen, cell-based, unfolded protein response, luciferase reporter. CHO-K1 CHOP-promoter luciferase, tunicamycin-induced, 15-18 h. inhibition, % at 10 µM. actives 3.8% (n = 220,000);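 active = compounds that reduced the stress-induced luciferase reporter signal by more than about 70% of percent inhibition, limit read from the data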;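 note: 0% = tunicamycin plus vehicle and 100% = wells without tunicamycin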
b-catenin transl = modulators of beta-catenin nuclear translocation, primary screen, imaging, HeLa cells, immunofluorescence, high-content; AID 1665, 2009; nuclear translocation activity, % at 5 µM; actives 0.3% (n = 190,000);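 active = nuclear translocation activity above 50% at 5 µM, with a well cell count of 50 or more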;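 note: per-cell ratio of nuclear to cytoplasmic median beta-catenin stain intensity; plate controls were DMSO negative control for no effect and GSK-3 inhibitor IX positive control for full effect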
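Technique: fluorescence imaging of beta-catenin antibody stain plus DAPI / Material: human HeLa cell line / Incubation: compound treatment 24 h, 37°C, 5% CO2 / Read-out basis: % activation of per-cell nuclear versus cytoplasmic median beta-catenin signal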
Autophagy mod = autophagy modulators in MEF cells, primary screen, imaging, high-content, MEF GFP-LC3 | calls only at 10 µM (by protocol) | actives 0.98% (n = 190,000) | MEF GFP-LC3 puncta imaging; test concentration mostly 10 µM;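 active = percentage of spot-positive cells more than 3 SD above its plate mean, without a fluorescence outlier flag or 80% toxicity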;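 note: spot-positive cell cutoff set from DMSO-treated cells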
Dynein transport = inhibitors of GR-EGFP nuclear translocation, primary screen, dynein cargo transport inhibitor project, imaging, high-content, 3617.4 mouse cells. test concentration mostly 20 µM; stimulated with dexamethasone, 1 µM; hits give low values. z-score, hits read low. actives 0.47% (n = 220,000);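 active = plate z-score of nuclear minus cytoplasmic receptor signal below a set negative limit, without overly bright fluorescence or cell loss, cut at about -3.5 in these data, passing the limit was not always enough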;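 note: z-score of nuclear minus cytoplasmic ring GR-EGFP intensity difference per well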
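Also added – dexamethasone, 1.0 µM final · Buffer or medium – tet-free, stripped-serum medium · Schedule – induction 48 h, compound 1 h, agonist 30 min · Detection – formaldehyde fixation, Hoechst nuclear stain, 10x automated fluorescence imaging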
CHOP inh conf = retest of CHOP induction inhibitors, confirmation, cell-based; shares compounds with CHOP inh; CHO-CHOP promoter luciferase reporter, tunicamycin-induced, luminescence; inhibition, % at 10 µM; actives 45% (n = 2,100);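 active = mean of three repeat readings of reporter signal inhibition above a set limit, cut at about 70% in these data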;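 note: 0% = tunicamycin plus vehicle and 100% = wells lacking tunicamycin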
* = called active by the depositor.

How did CC(Sc1ccccc1)C(=O)NN=C1CCCCCC1 (stereo unspecified) do in these assays?
MT stabilizer: 3; L major viab: -1; CHOP inh: 28; b-catenin transl: 0; Autophagy mod: inactive; Dynein transport: 0.3

What do the screens show for `Cc1ccc(C(C(=O)NC2CCCC2)N(Cc2cccs2)C(=O)c2csnn2)o1` (stereo unspecified)?
MT stabilizer: 3; L major viab: 3; CHOP inh: -21; Autophagy mod: inactive; Dynein transport: -0.58

How did Nc1c(S(=O)(=O)c2ccccc2)c2nc3ccccc3nc2n1/N=C/c1cccc(O)c1 do in these assays?
MT stabilizer: 12; L major viab: 91*; CHOP inh: 103*; b-catenin transl: 4; Autophagy mod: inactive; Dynein transport: 2.3; CHOP inh conf: 72*

How did Cc1ccc(C(=O)NCC(=O)OCC(=O)Nc2ncc(C(F)(F)F)cc2Cl)cc1 do in these assays?
MT stabilizer: 2; L major viab: -8; CHOP inh: -1; b-catenin transl: 4; Autophagy mod: inactive; Dynein transport: -0.84

How did O=C(Nc1cc(Cl)ccc1O)c1cc2n(n1)C(C(F)(F)F)CC(c1ccc3c(c1)OCO3)N2 (stereo unspecified) do in these assays?
MT stabilizer: 2; L major viab: 84*; CHOP inh: 105*; b-catenin transl: 1; Autophagy mod: inactive; Dynein transport: 0.2; CHOP inh conf: 89*

What do the screens show for `O=C(OCC#CCSc1nc2ccccc2s1)c1ccco1`?
MT stabilizer: 5; L major viab: -4; CHOP inh: 29; b-catenin transl: 1; Autophagy mod: inactive; Dynein transport: 0.37

Results for Nc1nnnn1/N=C/C(Br)=C/c1ccccc1 ?
MT stabilizer: 32; L major viab: 35; b-catenin transl: 1; Autophagy mod: inactive; Dynein transport: -3.1; CHOP inh conf: 90*

Results for COc1cc(C)c(NC(=S)Nc2ccc(Cl)c(Cl)c2)cc1OC ?
MT stabilizer: 7; L major viab: 11; CHOP inh: 12; b-catenin transl: 1; Autophagy mod: inactive; Dynein transport: 0.068

How did CC1(c2ccccc2)NC(=O)N(N)C1=O (stereo unspecified) do in these assays?
MT stabilizer: 3; L major viab: 2; CHOP inh: 5; b-catenin transl: 1; Autophagy mod: inactive; Dynein transport: -0.14

Results for CC1(c2ccc3noc(-c4cccc(F)c4)c3c2)OCCO1 ?
MT stabilizer: 2; L major viab: -13; CHOP inh: 38; b-catenin transl: -2; Autophagy mod: inactive; Dynein transport: 0.37

Results for Cc1cccc(Nc2nc(N)c([N+](=O)[O-])c(N3CC(C)CC(C)C3)n2)c1 (stereo unspecified) ?
MT stabilizer: 2; L major viab: 93*; CHOP inh: 103*; b-catenin transl: 1; Autophagy mod: inactive; Dynein transport: -1.2; CHOP inh conf: 118*

How did CCN1/C(=C/c2ccc3cc(C)ccc3[n+]2C)Sc2ccc3sccc3c21 do in these assays?
MT stabilizer: 77*; L major viab: 101*; CHOP inh: 109*; Autophagy mod: active; Dynein transport: 7.8; CHOP inh conf: 102*

What do the screens show for `O=C1OC(/C=C/c2ccccc2)=NC/1=C\c1cccnc1`?
MT stabilizer: 2; L major viab: -4; CHOP inh: 68; b-catenin transl: 4; Autophagy mod: inactive; Dynein transport: -0.37

What do the screens show for `O=C(Nc1cc(Cl)cc(Cl)c1)c1cccc(OC(F)F)c1`?
MT stabilizer: 2; L major viab: 9; CHOP inh: 97*; Autophagy mod: inactive; Dynein transport: 0.3; CHOP inh conf: 24

Results for O=S(=O)(c1ccccc1)N1CCN(CC2CC3C=CC2C3)CC1 (stereo unspecified) ?
MT stabilizer: 2; L major viab: -3; CHOP inh: 6; b-catenin transl: 1; Autophagy mod: inactive; Dynein transport: 1.2

How did Nc1nonc1C(=O)NCCN=Cc1cc(Cc2ccccc2)cc(Br)c1O do in these assays?
MT stabilizer: 5; L major viab: -7; CHOP inh: 104*; b-catenin transl: -2; Autophagy mod: inactive; Dynein transport: -0.78; CHOP inh conf: 12

How did CCCCCCCCCn1c2c(c(=N)c3c1CCC3)CCCC2 do in these assays?
MT stabilizer: 26*; L major viab: 100*; CHOP inh: 106*; b-catenin transl: 7; Autophagy mod: inactive; Dynein transport: 1.8; CHOP inh conf: 0

How did CC(C)(C)C(=O)NC(NC(=S)Nc1sc2c(c1C#N)CCCC2)C(Cl)(Cl)Cl (stereo unspecified) do in these assays?
MT stabilizer: 3; L major viab: -1; CHOP inh: 97*; b-catenin transl: -2; Autophagy mod: inactive; Dynein transport: 0.3; CHOP inh conf: 74*

What do the screens show for `CCOC(=O)C1(Cc2ccccc2Cl)CCN(C(=O)CN2CCOC2=O)CC1`?
MT stabilizer: 7; L major viab: -5; CHOP inh: -26; b-catenin transl: 0; Autophagy mod: inactive; Dynein transport: -0.23

What do the screens show for `Cc1ccc(-c2cc(-c3ccccc3C)[nH]n2)c(O)c1`?
MT stabilizer: 6; L major viab: 32; CHOP inh: 102*; b-catenin transl: inconclusive; Autophagy mod: inactive; Dynein transport: 1.7; CHOP inh conf: 9

How did CS(=O)(=O)N1N=C(c2ccco2)CC1c1ccccc1 (stereo unspecified) do in these assays?
MT stabilizer: 2; L major viab: -5; CHOP inh: 19; b-catenin transl: 0; Autophagy mod: inactive; Dynein transport: -0.2

How did COc1ccc(N(C(=O)c2ccco2)S(=O)(=O)c2ccccc2)cc1 do in these assays?
MT stabilizer: 1; L major viab: 1; CHOP inh: 60; Autophagy mod: inactive; Dynein transport: 1.2

What do the screens show for `Clc1ccc2c(N/N=C/c3ccc(Br)cc3)ccnc2c1`?
MT stabilizer: 2; L major viab: 100*; CHOP inh: 103*; b-catenin transl: -1; Autophagy mod: inactive; Dynein transport: -0.068; CHOP inh conf: 96*

What do the screens show for `Cc1cccc(Nc2nc(N)c([N+](=O)[O-])c(N3CCC(C)CC3)n2)c1`?
MT stabilizer: 3; L major viab: 15; CHOP inh: 104*; b-catenin transl: 4; Autophagy mod: inactive; Dynein transport: 0.75; CHOP inh conf: 30
